Data taken from ChEMBL document CHEMBL3526053, “Species-dependent uptake of glycylsarcosine but not oseltamivir in Pichia pastoris expressing the rat, mouse, and human intestinal peptide transporter PEPT1” (Drug Metab Dispos, 2012).

What was measured:
Assay type in all cases: ADME
[1] = target: T1, Solute carrier family 15 member 1 (Rattus norvegicus, UniProt P51574); assay: Drug uptake in Pichia pastoris GS115 expressing rat recombinant PEPT1 at 5 uM after 30s by dual-channel liquid scintillation counting analysis in presence of cefazolin relative to control; conditions: 0.5 min
T1 sequence (P51574 whole entry): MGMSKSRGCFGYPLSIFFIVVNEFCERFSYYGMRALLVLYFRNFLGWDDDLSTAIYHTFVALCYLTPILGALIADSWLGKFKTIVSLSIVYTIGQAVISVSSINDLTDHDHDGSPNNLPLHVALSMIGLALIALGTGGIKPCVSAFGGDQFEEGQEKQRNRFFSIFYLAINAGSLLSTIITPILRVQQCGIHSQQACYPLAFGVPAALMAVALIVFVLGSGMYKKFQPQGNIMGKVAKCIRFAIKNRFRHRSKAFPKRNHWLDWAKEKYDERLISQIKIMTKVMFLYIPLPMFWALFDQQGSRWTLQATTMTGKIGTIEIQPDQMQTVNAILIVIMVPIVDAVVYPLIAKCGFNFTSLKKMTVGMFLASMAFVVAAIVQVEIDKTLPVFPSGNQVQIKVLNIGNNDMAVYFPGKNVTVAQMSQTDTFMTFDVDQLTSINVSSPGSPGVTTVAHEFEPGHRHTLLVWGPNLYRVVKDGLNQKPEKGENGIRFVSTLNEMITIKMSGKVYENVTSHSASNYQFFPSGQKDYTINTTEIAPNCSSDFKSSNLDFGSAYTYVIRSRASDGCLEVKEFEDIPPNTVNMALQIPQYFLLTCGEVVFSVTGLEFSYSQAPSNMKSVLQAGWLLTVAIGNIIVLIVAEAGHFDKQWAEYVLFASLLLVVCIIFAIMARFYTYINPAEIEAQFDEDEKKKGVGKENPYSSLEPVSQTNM
Method in brief: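 Rat PEPT1 (pPIC3.5K-rPept1) in GS115 His+Mut+ transformant, methanol-induced 20-24 hr in BMMY at 30°C, washed into 100 mM potassium phosphate pH 6.5. [3H]GlySar final 5.0 µM with inhibitor at 10 mM, 30 sec at 24°C. Counts taken by liquid scintillation after 24 hr standing. Values are vector-subtracted and given as % of buffer control. Mean ± SE, n=3.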

[2] = target: T2, Solute carrier family 15 member 1 (Homo sapiens, UniProt P46059); assay: Drug uptake in Pichia pastoris GS115 expressing human recombinant PEPT1 at 5 uM after 30s by dual-channel liquid scintillation counting analysis relative to control; conditions: 0.5 min
T2 sequence (P46059 whole entry): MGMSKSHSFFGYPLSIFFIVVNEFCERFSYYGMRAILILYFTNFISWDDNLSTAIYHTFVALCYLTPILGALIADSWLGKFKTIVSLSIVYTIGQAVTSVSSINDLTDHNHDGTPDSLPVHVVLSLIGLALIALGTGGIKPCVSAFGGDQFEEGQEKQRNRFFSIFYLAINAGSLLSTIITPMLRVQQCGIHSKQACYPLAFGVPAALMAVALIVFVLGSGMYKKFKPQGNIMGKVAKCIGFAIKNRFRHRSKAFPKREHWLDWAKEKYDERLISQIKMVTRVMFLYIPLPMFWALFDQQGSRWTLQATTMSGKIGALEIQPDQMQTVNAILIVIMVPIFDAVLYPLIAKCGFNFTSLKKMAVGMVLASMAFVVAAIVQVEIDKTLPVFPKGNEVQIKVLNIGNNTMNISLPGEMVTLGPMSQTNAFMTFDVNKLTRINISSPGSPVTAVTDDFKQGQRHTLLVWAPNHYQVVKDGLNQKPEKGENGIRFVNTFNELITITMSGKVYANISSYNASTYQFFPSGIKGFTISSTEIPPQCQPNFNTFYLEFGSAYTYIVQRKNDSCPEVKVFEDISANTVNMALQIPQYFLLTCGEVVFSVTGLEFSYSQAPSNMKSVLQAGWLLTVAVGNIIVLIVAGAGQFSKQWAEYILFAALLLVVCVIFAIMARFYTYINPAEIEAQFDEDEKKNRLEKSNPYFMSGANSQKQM
Method in brief: (§1)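 [3H]GlySar 5.0 µM final, 30-s uptake at 24°C in 100 mM potassium phosphate pH 6.5, with or without a potential inhibitor at 10 mM. Cells are methanol-induced transformants. Values are vector-subtracted and expressed as percent of buffer control. Mean ± SE (n=3). ANOVA with Dunnett's test.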

[3] = target: T1, Solute carrier family 15 member 1; assay: Drug uptake in Pichia pastoris GS115 expressing rat recombinant PEPT1 at 5 uM after 30s by dual-channel liquid scintillation counting analysis in presence of acyclovir relative to control; conditions: in vivo, 0.5 min; method in brief: as §1
[4] = target: T2, Solute carrier family 15 member 1; assay: Drug uptake in Pichia pastoris GS115 expressing human recombinant PEPT1 at 5 uM after 30s by dual-channel liquid scintillation counting analysis in presence of elacridar relative to control; conditions: 0.5 min; method in brief: as §1
[5] = target: T1, Solute carrier family 15 member 1; assay: Drug uptake in Pichia pastoris GS115 expressing rat recombinant PEPT1 at 5 uM after 30s by dual-channel liquid scintillation counting analysis in presence of TEA relative to control; conditions: 0.5 min; method in brief: as §1
[6] = target: T3, Solute carrier family 15 member 1 (Mus musculus, UniProt Q9JIP7); assay: Drug uptake in Pichia pastoris GS115 expressing mouse recombinant PEPT1 at 5 uM after 30s by dual-channel liquid scintillation counting analysis in presence of cephapirin relative to control; conditions: 0.5 min; method in brief: as §1
T3 sequence (Q9JIP7 whole entry): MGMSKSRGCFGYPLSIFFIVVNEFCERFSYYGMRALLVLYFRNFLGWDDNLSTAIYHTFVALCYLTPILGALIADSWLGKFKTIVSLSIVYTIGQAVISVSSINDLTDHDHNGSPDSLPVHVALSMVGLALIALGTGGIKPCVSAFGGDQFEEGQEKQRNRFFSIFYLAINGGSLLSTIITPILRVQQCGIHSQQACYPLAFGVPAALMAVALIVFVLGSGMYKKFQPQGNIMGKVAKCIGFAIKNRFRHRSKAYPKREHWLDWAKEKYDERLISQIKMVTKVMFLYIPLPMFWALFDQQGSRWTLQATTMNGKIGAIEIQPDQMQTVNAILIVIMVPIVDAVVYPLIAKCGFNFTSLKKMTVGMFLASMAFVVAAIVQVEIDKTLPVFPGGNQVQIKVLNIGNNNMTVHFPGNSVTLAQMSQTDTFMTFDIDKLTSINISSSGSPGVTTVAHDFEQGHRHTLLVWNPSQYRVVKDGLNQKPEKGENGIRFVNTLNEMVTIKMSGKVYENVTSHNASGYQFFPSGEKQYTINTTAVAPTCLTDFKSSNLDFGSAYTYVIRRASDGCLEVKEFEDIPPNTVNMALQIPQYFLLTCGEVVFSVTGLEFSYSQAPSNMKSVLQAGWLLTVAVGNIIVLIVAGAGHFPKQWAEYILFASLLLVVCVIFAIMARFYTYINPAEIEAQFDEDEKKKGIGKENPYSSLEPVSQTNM

[7] = target: T2, Solute carrier family 15 member 1; assay: Drug uptake in Pichia pastoris GS115 expressing human recombinant PEPT1 at 5 uM after 30s by dual-channel liquid scintillation counting analysis in presence of cefadroxil relative to control; conditions: 0.5 min; method in brief: as §1
[8] = target: T2, Solute carrier family 15 member 1; assay: Drug uptake in Pichia pastoris GS115 expressing human recombinant PEPT1 at 5 uM after 30s by dual-channel liquid scintillation counting analysis in presence of TEA relative to control; conditions: 0.5 min; method in brief: as §1

[3H]C(C(=O)O)N(C)C(=O)CN (stereo not drawn)
Drug uptake [1]: 93.7% | Drug uptake [2]: 100% | Drug uptake [3]: 109% | Drug uptake [4]: 100% | Drug uptake [5]: 94.8% | Drug uptake [6]: 83.7% | Drug uptake [7]: 6.4% | Drug uptake [8]: 113%
